Rows were chosen to be rich in hits. Some 5.8% of all compounds tested hit in one or more screens of this group.
Pf Dd2 growth = blocks growth of Plasmodium falciparum Dd2 parasites. hit rate 2.3% among 94,000. P. falciparum Dd2 growth, SYBR Green, 72 h; stronger effect = lower value. AID 1159554. activity change, % at 10 µM; in the data active = activity change below about -80%; inconclusive = no clear call, values can overlap the other calls
IDH1 R132H inh = IDH1 R132H (human) inhibition; IDH1 R132H reductase, diaphorase/resazurin fluorescence, 60 min; inhibition, % at 10 µM; hit rate 0.18% among 70,000; AID 624101; in the data active = inhibition above about 34%; inconclusive = no clear call, values can overlap the other calls; inactive = below about 11%;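 also: 0% = DMSO and 100% = no enzyme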
Target sequence (O75874 whole entry R132H): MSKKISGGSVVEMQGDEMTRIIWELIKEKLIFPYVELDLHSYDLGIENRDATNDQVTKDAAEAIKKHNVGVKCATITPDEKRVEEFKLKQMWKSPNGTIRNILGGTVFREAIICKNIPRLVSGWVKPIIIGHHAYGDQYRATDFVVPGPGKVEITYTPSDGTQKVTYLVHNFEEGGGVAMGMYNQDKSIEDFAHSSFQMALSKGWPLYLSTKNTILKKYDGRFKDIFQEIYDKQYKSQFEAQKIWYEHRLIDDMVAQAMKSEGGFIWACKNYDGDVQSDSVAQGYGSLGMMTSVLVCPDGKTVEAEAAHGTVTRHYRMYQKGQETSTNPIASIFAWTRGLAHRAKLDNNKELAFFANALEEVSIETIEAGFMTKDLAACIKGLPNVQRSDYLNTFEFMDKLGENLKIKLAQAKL
T cruzi growth-1 = blocks T. cruzi growth in NIH3T3 culture; hit rate 5.9% among 77,000; T. cruzi beta-gal in NIH3T3, GalScreen luminescence, 90 h; AID 624255; inhibition, % at 8.34 µM;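 active = mean inhibition above about 93%, with at least 55% of replicates each passing it, limit read from the data, passing the limit was not always enough; inconclusive = only one of those two conditions holds; inactive = neither condition holds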
GASC1 inh = blocks human GASC-1 (KDM4C) demethylase activity. GST-KDM4C 2-372, H3K9me3 peptide, LANCE TR-FRET. hit rate 0.15% among 96,000. inhibition, % at 12.5 µM. Q9H3R0;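 active = mean replicate inhibition above about 25%, with at least 55% of replicates also reaching it, limit read from the data, passing the limit was not always enough; inconclusive = only one of those two conditions met; inactive = neither condition met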
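Test system: N-terminal GST-fused human GASC-1 (KDM4C) fragment, residues 2-372; quantity: GASC-1 enzyme at 10 nM final in reaction; dosing: single dose; schedule: 30 min demethylation and 1 h detection at room temperature; signal: LANCE TR-FRET, excitation 340 nm, emissions 618 and 671 nm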
T cruzi growth-2 = blocks T. cruzi growth in NIH3T3 host cells; hit rate 72% among 5,600; AID 651739; T. cruzi beta-gal in NIH3T3, GalScreen luminescence, 90 h; shares compounds with T cruzi growth-1; inhibition, % at 8.35 µM;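 active = mean replicate inhibition above about 95% and at least 55% of replicates individually reaching it, limit read from the data; inconclusive = only one of the two criteria is met; inactive = neither criterion is met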
T cruzi growth-3 = inhibitors of T. cruzi proliferation; shares compounds with T cruzi growth-1; T. cruzi beta-gal in NIH3T3, GalScreen luminescence, 90 h; inhibition, % at 2.09 µM; hit rate 21% among 5,600;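 active = mean inhibition above about 95%, with at least 55% of replicates also reaching it, limit read from the data; inconclusive = meets just one of the two conditions; inactive = meets neither condition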;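 also: plate controls were neutral control median for no effect and positive control median for full effect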
3T3 cytotox = NIH/3T3 (mouse) viability loss; cytotoxicity (signal decrease), % at 8.35 µM; NIH/3T3 viability, CellTiter-Glo ATP luminescence, 90 h; shares compounds with T cruzi growth-1; AID 651742; hit rate 14% among 5,600;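 active = mean signal decrease across replicates above about 35% based on untreated-well scatter, with enough replicates individually passing, limit read from the data; inconclusive = no rule stated though some were filed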;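 also: 0% = median of neutral control wells and 100% = median of positive control wells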
NIH3T3 tox 2 = NIH/3T3 (mouse) viability loss; shares compounds with T cruzi growth-1; NIH/3T3 viability, CellTiter-Glo ATP luminescence, 90 h; inhibition, % at 24.9 µM; hit rate 56% among 5,600;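 active = mean loss of cell viability signal at or above a set limit, and enough replicates individually reaching it; inconclusive = meets only the mean limit or only the replicate share; inactive = meets neither condition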;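 also: 0% = median of neutral control wells and 100% = median of positive control wells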
Starred values were filed as active, the others as inactive; u = inconclusive; x = not tested or not shown.

SMILES | Pf Dd2 growth | IDH1 R132H inh | T cruzi growth-1 | GASC1 inh | T cruzi growth-2 | T cruzi growth-3 | 3T3 cytotox | NIH3T3 tox 2
COc1ccc(S(=O)(=O)N(C)C[C@@H]2OCCCC[C@H](C)Oc3ccc(NC(=O)CCCN(C)C)cc3C(=O)N([C@@H](C)CO)C[C@H]2C)cc1 | -33 | 0 | 95 | 3 | x | x | x | x
COc1ccc(S(=O)(=O)N(C)C[C@H]2Oc3c(NC(=O)CCCCCC(=O)Nc4ccccc4N)cccc3C(=O)N([C@H](C)CO)C[C@@H]2C)cc1 | -49 | 0 | x | 1 | x | x | x | x
O=C(Nc1ccc(Cl)cc1)N[C@H]1CC[C@@H](CCn2cc(-c3ccccc3F)nn2)O[C@H]1CO | -4 | -1 | 154* | 1 | 79 | 25 | 1 | 41*
CCCC#Cc1ccc([C@H]2[C@@H](C#N)N(C(=O)C3CCCCC3)[C@H]2CO)cc1 | -59 | x | 91 | -1 | x | x | x | x
C[C@@H]1CN([C@H](C)CO)S(=O)(=O)c2ccc(C#C[C@@H](C)O)cc2O[C@@H]1CN(C)C(=O)C1CCC1 | -7 | 0 | -14 | 3 | x | x | x | x
C[C@H]1CN([C@@H](C)CO)S(=O)(=O)c2ccc(C#Cc3ccc(F)cc3)cc2O[C@@H]1CN(C)S(C)(=O)=O | -10 | -2 | 122* | -2 | 102* | 65 | u | 87*
O=C(C[C@H]1C[C@@H]2c3cc(NC(=O)c4ccc5c(c4)OCO5)ccc3O[C@@H]2[C@@H](CO)O1)NCc1ccc(Cl)cc1 | -41 | 0 | 101* | 1 | 101* | 56 | 21 | 25
O=C(C1CC1)N1CCCCN2[C@H](CO)[C@@H](c3ccc(C#CC4CC4)cc3)[C@@H]2C1 | 23 | x | 105* | x | 98* | 70 | 20 | 37*
Cc1ccccc1-c1ccc([C@@H]2[C@H](CO)N3CCCCN(C(=O)CN4CCOCC4)C[C@@H]23)cc1 | -34 | x | 101* | 2 | 84 | 47 | 36* | 32*
O=S(=O)(c1ccccc1)N1CCCCN2[C@H](CO)[C@@H](c3ccc(C#Cc4cccnc4)cc3)[C@H]2C1 | -37 | x | u | x | 110* | 62 | 25 | 79*
CC(C)CC#Cc1cnc2c(c1)C(=O)N([C@@H](C)CO)C[C@H](C)[C@@H](CN(C)Cc1ccc3c(c1)OCO3)O2 | -29 | -1 | 82 | 2 | x | x | x | x
OC[C@H]1Nc2ccc(-c3cccc(F)c3)cc2[C@@H]2[C@H]1CCN2Cc1ccc(F)cc1 | -90* | x | 111* | -1 | u | 112* | 51* | 105*
C[C@@H]1CCCCO[C@H](CN(C)S(=O)(=O)c2ccc(Cl)cc2)[C@H](C)CN([C@H](C)CO)C(=O)c2cc(NC(=O)CCC(F)(F)F)ccc2O1 | -42 | x | 99* | 0 | 106* | 34 | 14 | 30*
C[C@H](CO)N1C[C@H](C)[C@H](CN(C)C(=O)Nc2ccc(C(F)(F)F)cc2)Oc2c(NC(=O)c3nc4ccccc4s3)cccc2C1=O | -55 | x | u | 0 | 103* | 87 | 45* | 80*
Cc1noc(C)c1NC(=O)N(C)C[C@@H]1Oc2ccc(NC(=O)Nc3ccc(C(F)(F)F)cc3)cc2CC(=O)N([C@@H](C)CO)C[C@@H]1C | -1 | 1 | 5 | -2 | x | x | x | x
COc1ccc(CN(C)C[C@@H]2Oc3ccc(NC(=O)Nc4ccccc4)cc3C(=O)N([C@@H](C)CO)C[C@@H]2C)cc1 | 13 | 0 | 15 | 0 | x | x | x | x
C[C@@H]1CN([C@@H](C)CO)S(=O)(=O)c2ccc(-c3ccccc3F)cc2O[C@@H]1CN(C)Cc1ccncc1 | -5 | 8 | 100* | 4 | u | 83 | 29 | 47*
C/C=C/c1cnc2c(c1)C(=O)N([C@@H](C)CO)C[C@H](C)[C@@H](CN(C)Cc1ccccc1F)O2 | 0 | 0 | x | -1 | x | x | x | x
Cc1cc2nc(-c3cccc(NC(=O)COc4ccc(Cl)cc4)c3C)oc2cc1C | x | 0 | x | x | x | x | x | x
CC(C)C#Cc1ccc([C@H]2[C@H](C#N)N(C(=O)C3CCC3)[C@H]2CO)cc1 | -20 | x | 97* | -3 | 108* | 31 | 0 | 6
CC(C)C#Cc1ccc([C@@H]2[C@@H](CO)N3CCCCN(CC4CC4)C[C@H]23)cc1 | -58 | x | 108* | 0 | 108* | 74 | 36* | 90*
C[C@@H]1CN([C@@H](C)CO)S(=O)(=O)c2ccc(/C=C/c3ccccc3)cc2O[C@@H]1CN(C)Cc1cncnc1 | -3 | -4 | 108* | -3 | u | 89 | 58* | 70*
CC(C)CC#Cc1cnc2c(c1)C(=O)N([C@@H](C)CO)C[C@@H](C)[C@@H](CN(C)Cc1ccc3c(c1)OCO3)O2 | -54 | 5 | 101* | 4 | 105* | 77 | 33 | 93*
C[C@@H]1CCCCO[C@H](CN(C)S(=O)(=O)c2ccc(Cl)cc2)[C@@H](C)CN([C@H](C)CO)C(=O)c2cc(NC(=O)NC3CCCCC3)ccc2O1 | x | 4 | 27 | 0 | x | x | x | x
COc1ccc(NC(=O)Nc2ccc3c(c2)C(=O)N([C@@H](C)CO)C[C@H](C)[C@H](CN(C)C(=O)NC2CCCCC2)OCCCC[C@H](C)O3)cc1 | -61 | x | u | -2 | 110* | 3 | 2 | -29
SMILES | Pf Dd2 growth | IDH1 R132H inh | T cruzi growth-1 | GASC1 inh | T cruzi growth-2 | T cruzi growth-3 | 3T3 cytotox | NIH3T3 tox 2
O=C(CN1CCOCC1)NCC[C@@H]1CC[C@@H](NC(=O)c2ccccc2F)[C@@H](CO)O1 | 14 | 0 | -10 | 0 | x | x | x | x
C[C@@H]1CN([C@@H](C)CO)C(=O)c2cc(NC(=O)c3ccncc3)ccc2O[C@@H](C)CCCCO[C@H]1CN(C)C(=O)Nc1cccc2ccccc12 | -80 | 1 | 44 | -2 | x | x | x | x
COc1ccccc1C#Cc1ccc([C@@H]2[C@H](CO)N3CCCCN(S(C)(=O)=O)C[C@@H]23)cc1 | -48 | x | 91 | 2 | x | x | x | x
C[C@H]1CN([C@@H](C)CO)C(=O)c2cc(NC(=O)Nc3ccc4c(c3)OCO4)ccc2O[C@H]1CN(C)Cc1ccc(C(=O)Nc2ccccc2N)cc1 | -3 | x | 98* | 1 | 85 | 79 | 2 | 10
CC(C)c1cn(CC[C@@H]2CC[C@H](NC(=O)C3CCOCC3)[C@H](CO)O2)nn1 | 11 | x | x | 0 | x | x | x | x
Cc1ccc(S(=O)(=O)NCC(=O)Nc2ccc(Cl)c(C(F)(F)F)c2)cc1 | x | 0 | x | x | x | x | x | x
C[C@H](CO)N1C[C@H](C)[C@@H](CN(C)Cc2ccc(Cl)c(Cl)c2)Oc2ccc(NS(=O)(=O)c3ccc(Cl)cc3)cc2CC1=O | -26 | 4 | 78 | 0 | x | x | x | x
